Experimental data reported in ChEMBL document CHEMBL4689842, “EUbOPEN Chemogenomics Library wave 1” (2021).

How the values were obtained:
Type in all cases: toxicity, cell-based
[1] = test system: U2OS; test: Incucyte cell viability with U2OS; details: human, 10 µM, compound concentration 10 uM; also: filed as whole numbers so only -1 and 0 and 1 occur
[2] = test system: HEK-293T; test: Incucyte cell viability with HEK293T; details: human, 10 µM, compound concentration 10 uM; also: filed as whole numbers so only -1 and 0 and 1 occur
[3] = test system: Fibroblast; test: Multiplex assay against human fibroblast
Summary of the method: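 Values for tubulin, mitochondrial-mass and membrane-permeability phenotypes are per cents of cells with healthy nuclei. These cells were identified by CellPathfinder machine-learning gating of live cells that had been stained at seeding with Hoechst33342, BioTracker Green Microtubule Cytoskeleton Dye, MitoTracker Red and Annexin V Alexa Fluor 680 and imaged on a CQ1 microscope at 37°C and 5% CO2 after compound addition. The gating first set Hoechst high-intensity objects apart from normal cells, then split normal cells into healthy, pyknosed or fragmented nuclei, and pyknosed cells into mitotic or apoptotic.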

[4] = 0 h, replicate number 2, timepoint 0 hours
[5] = 6 h, replicate number 1, timepoint 6 hours
[6] = 12 h, replicate number 1, timepoint 12 hours
[7] = 18 h, replicate number 1, timepoint 18 hours
[8] = 24 h, replicate number 1, timepoint 24 hours
[9] = 12 h, 1 µM, compound concentration 1 uM, replicate 1
[10] = 12 h, 1 µM, compound concentration 1 uM, replicate 2
[11] = 12 h, 10 µM, compound concentration 10 uM, replicate 1
[12] = 12 h, 10 µM, compound concentration 10 uM, replicate 2
[13] = 24 h, 1 µM, compound concentration 1 uM, replicate 1
[14] = 24 h, 1 µM, compound concentration 1 uM, replicate 2
[15] = 24 h, 10 µM, compound concentration 10 uM, replicate 1
[16] = 24 h, 10 µM, compound concentration 10 uM, replicate 2
[17] = 48 h, 1 µM, compound concentration 1 uM, replicate 1
[18] = 48 h, 1 µM, compound concentration 1 uM, replicate 2
[19] = 48 h, 10 µM, compound concentration 10 uM, replicate 1
[20] = 48 h, 10 µM, compound concentration 10 uM, replicate 2

In the case of `COc1cc2c(NC3CCN(C(C)C)CC3)nc(N3CCC(F)(F)CC3)nc2cc1OCCCN1CCCC1`, the “Growth Rate” value ([1]; 0 h, replicate number 1, timepoint 0 hours) is reported as 1, the “Growth Rate” value [1, 4] is reported as 0 and the “Growth Rate” value [1, 5] is reported as 1. For the same compound, the “Growth Rate” value [1, 6] was 1, the “Growth Rate” value [1, 7] was 1 and the “Growth Rate” value [1, 8] was 1. The “Growth Rate” value [2, 4] was 1, the “Growth Rate” value [2, 5] was 0 and the “Growth Rate” value [2, 6] was 0. The “Growth Rate” value [2, 7] was 0, the “Growth Rate” value [2, 8] was 0 and the “Population Apoptotic (%)” value [3, 9] was 70%. The “Population Fragmented Nuclei (%)” value [3, 9] was 30%, the “Population Healthy Nuclei (%)” value [3, 9] was 48% and the “Population Hoechst High Intensity Objects (%)” value [3, 9] was 11%. The “Population Membrane Permeable-Phenotype (%)” value [3, 9] was 16%, the “Population Mitochondria Different-Phenotype (%)” value [3, 9] was 11% and the “Population Mitotic Cells (%)” value [3, 9] was 29%. The “Population Normal (%)” value [3, 9] was 88%, the “Population Pyknosed Nuclei (%)” value [3, 9] was 21% and the “Population Tubulin-Different-Phenotype (%)” value [3, 9] was 38%. The “Total Cell Count” value [3, 9] was 127, the “Population Apoptotic (%)” value [3, 10] was 30% and the “Population Fragmented Nuclei (%)” value [3, 10] was 20%. The “Population Healthy Nuclei (%)” value [3, 10] was 67%, the “Population Hoechst High Intensity Objects (%)” value [3, 10] was 5% and the “Population Membrane Permeable-Phenotype (%)” value [3, 10] was 3%. The “Population Mitochondria Different-Phenotype (%)” value [3, 10] was 22%, the “Population Mitotic Cells (%)” value [3, 10] was 70% and the “Population Normal (%)” value [3, 10] was 94%. The “Population Pyknosed Nuclei (%)” value [3, 10] was 11%, the “Population Tubulin-Different-Phenotype (%)” value [3, 10] was 19% and the “Total Cell Count” value [3, 10] was 105. For the same compound, the “Population Apoptotic (%)” value [3, 11] was 61%, the “Population Fragmented Nuclei (%)” value [3, 11] was 16% and the “Population Healthy Nuclei (%)” value [3, 11] was 47%. The “Population Hoechst High Intensity Objects (%)” value [3, 11] was 33%, the “Population Membrane Permeable-Phenotype (%)” value [3, 11] was 10% and the “Population Mitochondria Different-Phenotype (%)” value [3, 11] was 13%. The “Population Mitotic Cells (%)” value [3, 11] was 38%, the “Population Normal (%)” value [3, 11] was 66% and the “Population Pyknosed Nuclei (%)” value [3, 11] was 35%. The “Population Tubulin-Different-Phenotype (%)” value [3, 11] was 35%, the “Total Cell Count” value [3, 11] was 239 and the “Population Apoptotic (%)” value [3, 12] was 66%. For the same compound, the “Population Fragmented Nuclei (%)” value [3, 12] was 11%, the “Population Healthy Nuclei (%)” value [3, 12] was 76% and the “Population Hoechst High Intensity Objects (%)” value [3, 12] was 8%. The “Population Membrane Permeable-Phenotype (%)” value [3, 12] was 66%, the “Population Mitochondria Different-Phenotype (%)” value [3, 12] was 97% and the “Population Mitotic Cells (%)” value [3, 12] was 33%. The “Population Normal (%)” value [3, 12] was 91%, the “Population Pyknosed Nuclei (%)” value [3, 12] was 11% and the “Population Tubulin-Different-Phenotype (%)” value [3, 12] was 97%. The “Total Cell Count” value [3, 12] was 89, the “Population Apoptotic (%)” value [3, 13] was 65% and the “Population Fragmented Nuclei (%)” value [3, 13] was 35%. For the same compound, the “Population Healthy Nuclei (%)” value [3, 13] was 47%, the “Population Hoechst High Intensity Objects (%)” value [3, 13] was 20% and the “Population Membrane Permeable-Phenotype (%)” value [3, 13] was 15%. For the same compound, the “Population Mitochondria Different-Phenotype (%)” value [3, 13] was 4%, the “Population Mitotic Cells (%)” value [3, 13] was 34% and the “Population Normal (%)” value [3, 13] was 79%. The “Population Pyknosed Nuclei (%)” value [3, 13] was 17%, the “Population Tubulin-Different-Phenotype (%)” value [3, 13] was 34% and the “Total Cell Count” value [3, 13] was 167. The “Population Apoptotic (%)” value [3, 14] was 29%, the “Population Fragmented Nuclei (%)” value [3, 14] was 14% and the “Population Healthy Nuclei (%)” value [3, 14] was 68%. For the same compound, the “Population Hoechst High Intensity Objects (%)” value [3, 14] was 8%, the “Population Membrane Permeable-Phenotype (%)” value [3, 14] was 2% and the “Population Mitochondria Different-Phenotype (%)” value [3, 14] was 7%. For the same compound, the “Population Mitotic Cells (%)” value [3, 14] was 70%, the “Population Normal (%)” value [3, 14] was 91% and the “Population Pyknosed Nuclei (%)” value [3, 14] was 16%. For the same compound, the “Population Tubulin-Different-Phenotype (%)” value [3, 14] was 12%, the “Total Cell Count” value [3, 14] was 113 and the “Population Apoptotic (%)” value [3, 15] was 63%. The “Population Fragmented Nuclei (%)” value [3, 15] was 22%, the “Population Healthy Nuclei (%)” value [3, 15] was 42% and the “Population Hoechst High Intensity Objects (%)” value [3, 15] was 37%. For the same compound, the “Population Membrane Permeable-Phenotype (%)” value [3, 15] was 4%, the “Population Mitochondria Different-Phenotype (%)” value [3, 15] was 9% and the “Population Mitotic Cells (%)” value [3, 15] was 36%. For the same compound, the “Population Normal (%)” value [3, 15] was 62%, the “Population Pyknosed Nuclei (%)” value [3, 15] was 35% and the “Population Tubulin-Different-Phenotype (%)” value [3, 15] was 43%. The “Total Cell Count” value [3, 15] was 271, the “Population Apoptotic (%)” value [3, 16] was 90% and the “Population Fragmented Nuclei (%)” value [3, 16] was 18%. The “Population Healthy Nuclei (%)” value [3, 16] was 59%, the “Population Hoechst High Intensity Objects (%)” value [3, 16] was 7% and the “Population Membrane Permeable-Phenotype (%)” value [3, 16] was 82%. For the same compound, the “Population Mitochondria Different-Phenotype (%)” value [3, 16] was 100%, the “Population Mitotic Cells (%)” value [3, 16] was 9% and the “Population Normal (%)” value [3, 16] was 92%. For the same compound, the “Population Pyknosed Nuclei (%)” value [3, 16] was 22%, the “Population Tubulin-Different-Phenotype (%)” value [3, 16] was 96% and the “Total Cell Count” value [3, 16] was 112. The “Population Apoptotic (%)” value [3, 17] was 52%, the “Population Fragmented Nuclei (%)” value [3, 17] was 44% and the “Population Healthy Nuclei (%)” value [3, 17] was 43%. For the same compound, the “Population Hoechst High Intensity Objects (%)” value [3, 17] was 26%, the “Population Membrane Permeable-Phenotype (%)” value [3, 17] was 12% and the “Population Mitochondria Different-Phenotype (%)” value [3, 17] was 2%. The “Population Mitotic Cells (%)” value [3, 17] was 47%, the “Population Normal (%)” value [3, 17] was 73% and the “Population Pyknosed Nuclei (%)” value [3, 17] was 12%. The “Population Tubulin-Different-Phenotype (%)” value [3, 17] was 29%, the “Total Cell Count” value [3, 17] was 231 and the “Population Apoptotic (%)” value [3, 18] was 69%. The “Population Fragmented Nuclei (%)” value [3, 18] was 47%, the “Population Healthy Nuclei (%)” value [3, 18] was 44% and the “Population Hoechst High Intensity Objects (%)” value [3, 18] was 34%. For the same compound, the “Population Membrane Permeable-Phenotype (%)” value [3, 18] was 6%, the “Population Mitochondria Different-Phenotype (%)” value [3, 18] was 0% and the “Population Mitotic Cells (%)” value [3, 18] was 30%. For the same compound, the “Population Normal (%)” value [3, 18] was 65%, the “Population Pyknosed Nuclei (%)” value [3, 18] was 7% and the “Population Tubulin-Different-Phenotype (%)” value [3, 18] was 20%. For the same compound, the “Total Cell Count” value [3, 18] was 249, the “Population Apoptotic (%)” value [3, 19] was 37% and the “Population Fragmented Nuclei (%)” value [3, 19] was 19%. The “Population Healthy Nuclei (%)” value [3, 19] was 45%, the “Population Hoechst High Intensity Objects (%)” value [3, 19] was 41% and the “Population Membrane Permeable-Phenotype (%)” value [3, 19] was 6%. For the same compound, the “Population Mitochondria Different-Phenotype (%)” value [3, 19] was 5%, the “Population Mitotic Cells (%)” value [3, 19] was 62% and the “Population Normal (%)” value [3, 19] was 58%. For the same compound, the “Population Pyknosed Nuclei (%)” value [3, 19] was 35%, the “Population Tubulin-Different-Phenotype (%)” value [3, 19] was 32% and the “Total Cell Count” value [3, 19] was 362. The “Population Apoptotic (%)” value [3, 20] was 23%, the “Population Fragmented Nuclei (%)” value [3, 20] was 22% and the “Population Hoechst High Intensity Objects (%)” value [3, 20] was 47%. The “Population Membrane Permeable-Phenotype (%)” value [3, 20] was 4%, the “Population Mitochondria Different-Phenotype (%)” value [3, 20] was 0% and the “Population Mitotic Cells (%)” value [3, 20] was 76%. For the same compound, the “Population Normal (%)” value [3, 20] was 52%, the “Population Pyknosed Nuclei (%)” value [3, 20] was 32% and the “Population Tubulin-Different-Phenotype (%)” value [3, 20] was 34%. The “Total Cell Count” value [3, 20] was 426.
